In ChEMBL document CHEMBL6177921, “Enhancing the antimycobacterial efficacy of pyridine-4-carbohydrazide: linkage to additional antimicrobial agents via oxocarboxylic acids” (RSC Med Chem, 2025) one finds MIC data, which are given here for nine compounds.

Each structure is given as a SMILES string. ≈ marks a conversion by molar mass, not a printed value.

Assay type in all cases: functional
Assay [1] deals with Mycobacterium avium. The assay can be described thus: Antimycobacterial activity against INH/RIF/rifabutin/OFX/EMB resistant Mycobacterium avium CNCTC 330/88 assessed as bacterial growth inhibition incubated for 14 days by two-fold serial dilution method. Conditions: CNCTC 330/88, 336 h, time 14 day. The gist of the method:
(§1)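 M. avium CNCTC 330/88 (stock suspension dilution 10−5) grown in Šula's semisynthetic liquid medium; two-fold serial dilutions 1000 to 1 μM from DMSO stocks (final DMSO 1.0% v/v); final load 1.5 × 10^5 CFU mL−1; MIC read visually as lowest concentration giving complete growth inhibition after 14 and 21 days.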

The subject of assay [2] is Mycobacterium kansasii. The assay can be described thus: Antimycobacterial activity against INH/RIF/rifabutin/OFX/EMB Mycobacterium kansasii CNCTC 6509/96 clinical isolate assessed as bacterial growth inhibition incubated for 7 days by two-fold serial dilution method. Conditions: CNCTC 6509/96, 168 h, time 7 day. The gist of the method:
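Šula's liquid semisynthetic medium; M. kansasii clinical isolate 6509/96 used at stock dilution 10−4, final ~1.5 × 10^5 CFU mL−1. Two-fold dilutions ran 1000–1 μM with final DMSO 1.0% (v/v). MIC was read visually as complete growth inhibition after 7, 14 and 21 days.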

Assay [3] concerns Mycobacterium avium. In words: Antimycobacterial activity against INH/RIF/rifabutin/OFX/EMB resistant Mycobacterium avium CNCTC 330/88 assessed as bacterial growth inhibition incubated for 21 days by two-fold serial dilution method. Conditions: CNCTC 330/88, 504 h, time 21 day. The gist of the method: as §1
Assay [4] deals with Mycobacterium kansasii. In words: Antimycobacterial activity against multi-drug resistant Mycobacterium kansasii clinical isolate CNCTC 6509/96 assessed as bacterial growth inhibition incubated for 21 days by two-fold serial dilution method. Conditions: CNCTC 6509/96, 504 h, time 21 day. The method, boiled down: (§2)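 M. kansasii clinical isolate 6509/96 (stock dilution 10−4) in Šula's semisynthetic liquid medium; two-fold serial dilutions 1000 to 1 μM, DMSO final 1.0% v/v; final load 1.5 × 10^5 CFU mL−1; MIC read visually as complete growth inhibition at 7, 14 and 21 days.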

For assay [5], the system named is Mycobacterium tuberculosis. In words: Antimycobacterial activity against Mycobacterium tuberculosis H37Rv CNCTC 331/88 assessed as bacterial growth inhibition incubated for 21 days by two fold serial dilution method. Conditions: H37Rv CNCTC 331/88, 504 h, time 21 day.
Assay [6] relates to Mycobacterium tuberculosis. In words: Antimycobacterial activity against multidrug sensitive Mycobacterium tuberculosis H37Rv CNCTC 331/88 assessed as bacterial growth inhibition incubated for 14 days by two-fold serial dilution method. Conditions: H37Rv CNCTC 331/88, 336 h, time 14 day.
The subject of assay [7] is Mycobacterium kansasii. The assay can be described thus: Antimycobacterial activity against multi-drug resistant Mycobacterium kansasii CNCTC 6509/96 clinical isolate assessed as bacterial growth inhibition incubated for 14 days by two-fold serial dilution method. Conditions: CNCTC 6509/96, 336 h, time 14 day. The method, boiled down: as §2

One may read the MIC as the least concentration at which growth counts as inhibited.

Regarding `Nc1ccc(S(=O)(=O)Nc2ccccc2Oc2ccccc2)cc1`, the MIC with Mycobacterium avium [1] was 500 µM (≈ 170 µg/mL); in the assay with Mycobacterium kansasii [2], 500 µM (≈ 170 µg/mL); in the assay on Mycobacterium avium [3] it was 1000 µM (≈ 340 µg/mL); in the assay on Mycobacterium kansasii [4] it was 500 µM (≈ 170 µg/mL); in assay [5], 250 µM (≈ 85.1 µg/mL); in assay [6] it was 250 µM (≈ 85.1 µg/mL). Further, the MIC with Mycobacterium kansasii [7] was determined as 500 µM (≈ 170 µg/mL).

Regarding `O=C(O)/C=N/NC(=O)c1ccncc1`, the MIC with Mycobacterium avium [1] is 250 µM (≈ 48.3 µg/mL); with Mycobacterium kansasii [2], 4 µM (≈ 0.773 µg/mL); in the assay with Mycobacterium avium [3], over 250 µM; in the assay with Mycobacterium kansasii [4], 8 µM (≈ 1.55 µg/mL); in assay [5] it was 0.5 µM (≈ 0.0966 µg/mL); in assay [6], 0.25 µM (≈ 0.0483 µg/mL). The MIC with Mycobacterium kansasii [7] was 4 µM (≈ 0.773 µg/mL).

With `Nc1ccc(S(=O)(=O)Nc2ccc(-c3ccccc3)cc2)cc1`, the MIC with Mycobacterium avium [1] was at least 1000 µM; in the assay on Mycobacterium kansasii [2], 250 µM (≈ 81.1 µg/mL); with Mycobacterium avium [3], at least 1000 µM; in the assay with Mycobacterium kansasii [4] it was 500 µM (≈ 162 µg/mL); in assay [5], 500 µM (≈ 162 µg/mL); in assay [6], 500 µM (≈ 162 µg/mL). Besides, the MIC in the assay with Mycobacterium kansasii [7] was 250 µM (≈ 81.1 µg/mL).

On to `Nc1ccc(S(=O)(=O)Nc2ccc(Sc3ccc([N+](=O)[O-])cc3)cc2)cc1`, for which the minimum inhibitory concentration (MIC) with Mycobacterium avium [1] is at least 1000 µM; in the assay on Mycobacterium kansasii [2], 8 µM (≈ 3.21 µg/mL); in the assay with Mycobacterium avium [3] it was at least 1000 µM; with Mycobacterium kansasii [4] it was at least 1000 µM; in assay [5], at least 1000 µM; in assay [6], 125 µM (≈ 50.2 µg/mL). Besides, the MIC in the assay with Mycobacterium kansasii [7] is at least 1000 µM.

Regarding `O=C(/C=N/NC(=O)c1ccncc1)Nc1ccc(S(=O)(=O)Nc2nccs2)cc1`, the MIC with Mycobacterium avium [1] is 250 µM (≈ 108 µg/mL); in the assay on Mycobacterium kansasii [2], 8 µM (≈ 3.44 µg/mL); with Mycobacterium avium [3], 500 µM (≈ 215 µg/mL); with Mycobacterium kansasii [4], 8 µM (≈ 3.44 µg/mL); in assay [5] it was 4 µM (≈ 1.72 µg/mL); in assay [6], 2 µM (≈ 0.861 µg/mL). Further, the MIC with Mycobacterium kansasii [7] stood at 8 µM (≈ 3.44 µg/mL).

With `O=C(/C=N/NC(=O)c1ccncc1)NNC(=O)c1ccncc1`, the MIC was 1000 µM (≈ 312 µg/mL) in the assay on Mycobacterium avium [1]; 8 µM (≈ 2.5 µg/mL) in the assay on Mycobacterium kansasii [2]; over 1000 µM in the assay with Mycobacterium avium [3]; 16 µM (≈ 5 µg/mL) in the assay on Mycobacterium kansasii [4]; 2 µM (≈ 0.625 µg/mL) in assay [5]; 1 µM (≈ 0.312 µg/mL) in assay [6]. For the same compound, in the assay on Mycobacterium kansasii [7], the MIC came out at 16 µM (≈ 5 µg/mL).

For `C/C(=N\NC(=O)c1ccncc1)C(=O)O` [PYRUVIC ACID ISONIAZID], the minimum inhibitory concentration (MIC) is 500 µM (≈ 104 µg/mL) in the assay on Mycobacterium avium [1]; 8 µM (≈ 1.66 µg/mL) in the assay on Mycobacterium kansasii [2]; over 1000 µM in the assay on Mycobacterium avium [3]; 16 µM (≈ 3.32 µg/mL) with Mycobacterium kansasii [4]; 1 µM (≈ 0.207 µg/mL) in assay [5]; 1 µM (≈ 0.207 µg/mL) in assay [6]. In the assay on Mycobacterium kansasii [7], the MIC is 16 µM (≈ 3.32 µg/mL).

`NS(=O)(=O)c1ccc(NC(=O)/C=N/NC(=O)c2ccncc2)cc1`: the MIC in the assay on Mycobacterium avium [1] is 1000 µM (≈ 347 µg/mL); in the assay with Mycobacterium kansasii [2] it was 16 µM (≈ 5.56 µg/mL); in the assay with Mycobacterium avium [3] it was at least 1000 µM; in the assay on Mycobacterium kansasii [4], 32 µM (≈ 11.1 µg/mL); in assay [5], 2 µM (≈ 0.695 µg/mL); in assay [6] it was 1 µM (≈ 0.347 µg/mL). Besides, the MIC in the assay on Mycobacterium kansasii [7] was 32 µM (≈ 11.1 µg/mL).

With `Nc1ccc(S(=O)(=O)Nc2ccc(Oc3ccc(Cl)cc3)cc2)cc1`, the MIC in the assay on Mycobacterium avium [1] was found to be 1000 µM (≈ 375 µg/mL); with Mycobacterium kansasii [2], 250 µM (≈ 93.7 µg/mL); with Mycobacterium avium [3] it was 1000 µM (≈ 375 µg/mL); with Mycobacterium kansasii [4] it was 500 µM (≈ 187 µg/mL); in assay [5] it was 500 µM (≈ 187 µg/mL); in assay [6] it was 250 µM (≈ 93.7 µg/mL). The MIC in the assay on Mycobacterium kansasii [7] is 500 µM (≈ 187 µg/mL).
